This is an account of results in paper PMC4631057 (ACS chemical biology, 2015).

Series [1] concerns Bcl-2, Msi1, and XIAP mRNAs. Put plainly: mRNA stability after actinomycin D in HCT-116. Format: cell-based, human. To be noted: 20 μM, 5 μg/mL actinomycin D, compared to DMSO control. A digest of the protocol: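 HCT-116 cells, cultured in DMEM with 10% FBS at 37 °C and 5% CO2, were exposed to 5 μg/mL actinomycin D together with 20 μM test compound or DMSO. Half-lives of Bcl-2, Msi1 and XIAP mRNAs were determined. Data are representative of two independent experiments.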

The test system of series [2] is Wnt signaling pathway. Put plainly: Wnt responsive 7xTcf promoter/luciferase reporter assay in HCT-116. Format: cell-based, human. Conditions: 20 μM, 24 h, 20 mM LiCl stimulation, compared to DMSO control. A digest of the protocol: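 HCT-116 cells were infected with the 7TFP lentiviral vector to stably express the 7xTcf promoter/luciferase construct. Cells were plated and allowed to attach overnight. They were then stimulated with 20 mM LiCl and treated with 20 μM test compound or DMSO for 24 h. Cells were lysed in reporter lysis buffer and luciferase was assayed. Activity was normalized to total protein. Values are mean ± SD of three independent experiments, compared with DMSO by one-way ANOVA.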
For orientation: A reporter such as luciferase makes a cellular process visible.

Series [3] deals with cleaved PARP, cleaved caspase-3, LC3 conversion. Put plainly: Western blot of apoptosis and autophagy markers in HCT-116. The format is cell-based, human. To be noted: 75 μM, 48 h. A digest of the protocol: (§1)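 HCT-116 cells were grown in DMEM with 10% FBS and 1% antibiotics at 37 °C in humidified 5% CO2. They were treated with test compound or DMSO at the indicated doses for 48 h. Protein levels were then measured by Western blot, with α-tubulin as loading control.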
(A western blot detects proteins with antibodies after separation by electrophoresis.)

Series [4] addresses HuR bound Msi1 mRNA (Homo sapiens, UniProt Q15717). Put plainly: RNP IP, HuR-bound Msi1 mRNA in HCT-116 cell lysate. To be noted: 50 μM, compared to DMSO control. Format: cell-based. In a few lines:
(§2)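 HCT-116 lysate, prepared with a protein G immunoprecipitation kit, incubated 30 min with test compound or DMSO. HuR antibody, or mouse IgG as negative control, was then added for 60 min. Complexes were collected on protein G agarose, RNA isolated, and bound transcripts quantified by qRT-PCR. Mean ± SD of two independent experiments.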

The target in series [5] is HuR-bound XIAP mRNA (Homo sapiens, UniProt Q15717). Put plainly: RNP IP, HuR-bound XIAP mRNA in HCT-116 cell lysate. Format: cell-based. To be noted: at indicated doses, compared to DMSO. A digest of the protocol:
as §2

Series [6] has as its system protein levels of Bcl-2, Msi1, and XIAP. Put plainly: Western blot of HuR target protein levels in HCT-116. Format: cell-based, human. To be noted: indicated doses, 48 h. In a few lines: as §1
In series [7] the test system is ARE^Msi1–FITC. Put plainly: FP titration of Bcl-xL with Msi1-FITC. Conditions: highest concentration tested 1000 nM; 2 nM Msi1-FITC. Format: binding.
Series [8] concerns the target T1, HuR full-length (human, UniProt Q15717 1-326). Put plainly: fluorescence polarization.
The target in series [9] is T1, HuR full-length. Put plainly: competition.
For series [10], the target named is HuR RRM1/2 (UniProt Q15717 20-186). Put plainly: AlphaLISA. On the technique in general: Alpha assays give light when donor and acceptor beads are brought close together.
Series [11] deals with T1, HuR full-length. Put plainly: fluorescence polarization. This is another data set of the same source.
For series [12], the target named is T1, HuR full-length. Put plainly: fluorescence polarization. The source holds these as a separate data set.

T1 sequence (Q15717 whole entry): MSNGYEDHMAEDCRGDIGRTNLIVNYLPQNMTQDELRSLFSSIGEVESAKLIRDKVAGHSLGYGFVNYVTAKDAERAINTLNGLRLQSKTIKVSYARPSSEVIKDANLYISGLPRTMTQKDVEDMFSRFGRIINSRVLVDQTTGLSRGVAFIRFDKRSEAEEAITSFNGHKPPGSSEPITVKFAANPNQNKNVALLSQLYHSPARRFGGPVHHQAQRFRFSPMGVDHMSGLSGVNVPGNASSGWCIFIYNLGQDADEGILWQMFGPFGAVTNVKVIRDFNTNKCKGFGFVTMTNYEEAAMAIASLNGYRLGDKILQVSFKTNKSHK
HuR bound Msi1 mRNA, sequence (Q15717 2-326 limits assumed): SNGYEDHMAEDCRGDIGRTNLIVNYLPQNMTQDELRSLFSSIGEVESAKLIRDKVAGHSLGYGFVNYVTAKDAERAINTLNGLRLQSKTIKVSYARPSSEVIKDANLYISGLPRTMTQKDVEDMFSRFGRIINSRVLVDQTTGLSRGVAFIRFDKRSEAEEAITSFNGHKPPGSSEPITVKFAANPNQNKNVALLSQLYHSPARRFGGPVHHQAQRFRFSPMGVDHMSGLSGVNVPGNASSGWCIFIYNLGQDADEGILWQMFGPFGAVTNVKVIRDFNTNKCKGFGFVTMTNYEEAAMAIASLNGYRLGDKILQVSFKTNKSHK
HuR-bound XIAP mRNA, sequence (Q15717 2-326 limits assumed): as above
HuR RRM1/2, sequence (Q15717 20-186): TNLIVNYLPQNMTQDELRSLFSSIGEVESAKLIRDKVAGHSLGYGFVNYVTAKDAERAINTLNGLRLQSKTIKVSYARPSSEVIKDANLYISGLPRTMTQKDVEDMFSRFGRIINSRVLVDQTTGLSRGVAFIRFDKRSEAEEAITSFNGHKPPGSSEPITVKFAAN

With `CCN(CC)C(=O)CC(c1cc(OC)c(OC)c(OC)c1)c1c(OC)cc(OC)c2c(-c3ccccc3)cc(=O)oc12` (stereo not drawn) [CMLD-1], the “effect on half-lives of Bcl-2, Msi1 and XIAP mRNAs” value in [1] is recorded as “shortened the half-lives”. The “effect on Wnt signaling (luciferase reporter)” value in series [2] is recorded as “significantly impacted”. In series [3], the “LC3-I conversion to LC3-II” value is recorded as “detected”, the PARP cleavage result is listed as “obvious PARP cleavage” and the caspase-3 cleavage result is given as “subtle caspase-3 cleavage”. In addition, in series [4], the “effect on HuR bound Msi1 mRNA (RNP IP)” value is “significantly blocked”. In series [5], the “effect on HuR-bound XIAP mRNA (RNP IP)” value is given as “potently inhibited”. For the same molecule, the “effect on protein levels of Bcl-2, Msi1, and XIAP” value in series [6] is reported as “decreased”.

Consider “Bcl-xL: non-RNA binding protein used as specificity control”, for which the “binding to ARE^Msi1–FITC (in words)” value in [7] is recorded as “no binding”.

As for UAGUUAUUUUUAUGUC (ssRNA) [XIAP-FITC (AREXIAP)], the binding result in series [8] is recorded as “binds”.

Regarding AAAAGAUUUAUUUAUU (ssRNA) [Bcl-2-FITC (AREBcl-2)], the binding result in series [8] is given as “binds”.

For orientation: IC50 means the concentration needed to halve the response being measured. The molecule GCUUUUAUUUAUUUUG (ssRNA) [Msi1 RNA unlabeled] gave an IC50 in series [9] of 17.9 nM.

The term Kd denotes the equilibrium constant for the complex coming apart. For the molecule GCUUUUAUUUAUUUUG (ssRNA) [Msi1 RNA biotinylated], the Kd in series [10] is 75 nM.

On to UAUUUGAUAGUACACU (ssRNA) [APC-FITC], for which the binding signal in series [11] was 20 fold lower affinity than Msi1.

GCUUUUAUUUAUUUUG (ssRNA) [Msi1-FITC (AREMsi1)] yielded a Kd in [12] of roughly 3 nM.
